Test results published in ChEMBL document CHEMBL1147458, “Lead identification of a potent benzopyranone selective estrogen receptor modulator” (Bioorg Med Chem Lett, 2004).

What was measured:
MCF7 = assay: Antiproliferative activity against MCF-7 cell line; format: functional, cell-based; conditions: Homo sapiens
U2OS = assay: Ability to inhibit release of interleukin-6 from U2OS cell lines transfected with estrogen receptor alpha; format: functional, cell-based; conditions: Homo sapiens
How it was run: (§1)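 Estrogen-receptor-negative osteosarcoma U2OS cells, transfected with ER-α, were screened for inhibition of IL-6 cytokine release.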

[1] = Concentration required for inhibition of Interleukin-6 in U20S cells was determined; format: cell-based; how it was run: as §1

| SMILES | IC50 (MCF7) [nM] | IC50 (U2OS) [nM] | IC50 [1] [nM] |
| --- | --- | --- | --- |
| O=c1oc2cc(O)ccc2c(-c2cccc(OCCCN3CCCCC3)c2)c1-c1ccccc1 | 9.5 | 1.5 | – |
| CCCc1c(Cc2c(F)cccc2Cl)c(=O)oc2cc(O)ccc12 | – | – | 300 |
| O=c1oc2cc(O)ccc2c(-c2cccc(OCCCCN3CCCCC3)c2)c1-c1ccccc1 | 12 | 3.2 | – |
| O=c1oc2cc(O)ccc2c(-c2ccc(OCCCCN3CCCCC3)cc2)c1-c1ccccc1 | 134 | 69 | – |
| O=c1oc2cc(O)ccc2c(-c2ccc(OCCCN3CCCCC3)cc2)c1-c1ccccc1 | 335 | 355 | – |
| O=c1oc2cc(O)ccc2c(Cc2ccc(OCCCCN3CCCCC3)cc2)c1-c1ccccc1 | 13 | 5 | – |
| O=c1oc2cc(O)ccc2c(-c2cccc(OCCCCCN3CCCCC3)c2)c1-c1ccccc1 | 15 | 11 | – |
| O=c1oc2cc(O)ccc2c(-c2ccc(OCCN3CCCCC3)cc2)c1-c1ccccc1 | 425 | 505 | – |
| CC/C(=C(\c1ccc(O)cc1)c1ccc(OCCN(C)C)cc1)c1ccccc1 | 24 | 1.9 | – |
| O=c1oc2cc(O)ccc2c(-c2cccc(OCCN3CCCCC3)c2)c1-c1ccccc1 | 85 | 12 | – |
| O=c1oc2cc(O)ccc2c(-c2ccc(OCCCCCN3CCCCC3)cc2)c1-c1ccccc1 | 335 | 114 | – |
| O=c1oc2cc(O)ccc2c(Cc2ccc(OCCCN3CCCCC3)cc2)c1-c1ccccc1 | 18 | 4.4 | – |
| O=c1oc2cc(O)ccc2c(-c2ccc(OCCCCCCN3CCCCC3)cc2)c1-c1ccccc1 | 720 | 145 | – |
| O=c1oc2cc(O)ccc2c(Cc2ccc(OCCN3CCCCC3)cc2)c1-c1ccccc1 | 7.7 | 0.38 | – |
| O=C(c1ccc(OCCN2CCCCC2)cc1)c1c(-c2ccc(O)cc2)sc2cc(O)ccc12 [RALOXIFENE] | 4.9 | 3.1 | – |
